Measured values collected from several papers.
Lines come from different studies, so protocols differ.
Read-out: enzyme activity
Mode: inhibitor
CHEK2: Serine/threonine-protein kinase Chk2 (CHEK2, Homo sapiens, UniProt O96017)

CC(C)(O)[C@H]1CC[C@H](Nc2ccc3ncc(-c4cccc(C(F)(F)F)c4)n3n2)CC1 — remaining activity (CHEK2; 1 µM): 97.4%
CC(C)(C)c1nc(-c2cccc(NS(=O)(=O)c3c(F)cccc3F)c2F)c(-c2ccnc(N)n2)s1 — remaining activity (CHEK2; radiometric; 1 µM): 103%
CC(C)(C)C(=O)c1sc(NC2CCCCC2)nc1N — remaining activity (CHEK2; 10 µM): 53%
Cc1cnc(NC2CCOCC2)nc1-n1cnc(C(=O)NC(CN)c2cc(F)cc(Cl)c2)c1 (centres unmarked) — remaining activity (CHEK2; radiometric; 1 µM): 75%
Cc1ccc(C(=O)Nc2ccc(CN3CCN(C)CC3)c(C(F)(F)F)c2)cc1C#Cc1cnc2cccnn12 — remaining activity (CHEK2; 23.5 nM): 98%
Cc1sc(C(=O)NC2COC2)cc1-n1cc(NC(=O)Nc2c(F)cccc2Cl)cn1 — remaining activity (CHEK2; 10 µM): 95.2%
Cc1ccc(NC(=O)c2ccc(C)c(C(F)(F)F)c2)cc1C#Cc1nn(C2CCC(O)CC2)c2ncnc(N)c12 (centres unmarked) — remaining activity (Serine/threonine-protein kinase Chk2 (CHEK2, Homo sapiens, UniProt O96017, I157T); 10 µM): 103%
CCCOc1ccc(OC)c(F)c1C(=O)c1ccc(C(=O)N[C@@H]2CNC[C@H]2NC(=O)c2ccc3[nH]ncc3c2)cc1 — remaining activity (Serine/threonine-protein kinase Chk2 (CHEK2, Homo sapiens, UniProt O96017, R145W); 10 µM): 21%
COc1cc(Nc2cnc(C#N)c(O[C@H](C)CN(C)C)n2)ncc1-c1cnn(C)c1 — remaining activity (CHEK2; radiometric; 10 µM): 31%
Cn1c(=O)n(-c2ccc(C(C)(C)C#N)cc2)c2c3cc(-c4cnc5ccccc5c4)ccc3ncc21 — remaining activity (CHEK2; 10 µM): 80%
COc1cc(Cl)c(C(=O)N[C@@H](CN[C@H]2CC[C@@H](N)CC2)Cc2ccc(C#N)cc2)cc1-c1ccc(CN[C@H](C)c2ccc(C)cc2)o1 — remaining activity (CHEK2; 1 µM): 98%
